Assay [1] concerns Candida albicans. Nature of the assay: Fungicidal activity against Candida albicans CAI4. Format: functional. Summed up:
(§1)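 Overnight cultures diluted 1/400 in PBS, exposed to compound or DMSO without ascorbic acid for 0 h and 5 h at 37°C. Survivors counted as CFU on YPD agar after 2 days at 30°C. MFC taken as lowest concentration giving under 1% survival relative to DMSO control.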

In a further assay the test system is Nakaseomyces glabratus. The assay can be described thus: Fungicidal activity against Candida glabrata BG2. Format: functional. The procedure, abridged:
as §1

The test system of assay [2] is Candida albicans. Nature of the assay: Fungicidal activity against Candida albicans CAI4 in presence of 10 mM ascorbic acid. Format: functional. Summed up:
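Overnight C. albicans culture diluted 1/400 in PBS, exposed to compound or DMSO with 10 mM ascorbic acid for 0 h and 5 h at 37°C. CFU counted on YPD agar after 2 days at 30°C. MFC defined as minimal concentration leaving under 1% survival versus DMSO control.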

Assay [3] has as its system Candida albicans. Nature of the assay: Induction of endogenous ROS accumulation in Candida albicans CAI4 after 3 hrs by 2',7'-dichlorofluorescein diacetate staining. It is filed as functional, organism-based. Summed up:
(§2)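 Log-phase cells suspended in PBS and pre-incubated with compounds for 3 h at 37°C. Cells then washed in PBS and incubated with 2',7'-dichlorofluorescein diacetate for 3 h at 37°C. Cellular fluorescence read by fluorescence spectrometer, ex 485 nm / em 525 nm. Tested over a range of concentrations up to 100 µg/ml.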

The test system of assay [4] is Candida albicans. The assay can be described thus: Induction of endogenous ROS accumulation in Candida albicans CAI4 at 100 ug/ml after 3 hrs by 2',7'-dichlorofluorescein diacetate staining. Format: functional, organism-based. The procedure, abridged: as §2

MFC and Activity data for seven molecules are collected here from ChEMBL document CHEMBL1157441, “Fungicidal activity of truncated analogues of dihydrosphingosine” (2008).

≈ marks a conversion by molar mass, not a printed value. Calls of active or inactive are those of the source.

As a reminder, the MFC is the smallest concentration meeting the test's criterion for killing the fungus. In the case of `CCCCCCCCCCCC[C@@H](O)[C@@H](N)CO`, the MFC came out at 0.5 µg/mL (≈ 1.93 µM) against Candida albicans [1], 0.5 µg/mL (≈ 1.93 µM) against Nakaseomyces glabratus and 10 µg/mL in the assay with Candida albicans [2]. Besides, in the assay on Candida albicans [3], the outcome was Active.

`CCCCCC[C@@H](O)[C@@H](N)CO`: the MFC against Candida albicans [1] and against Nakaseomyces glabratus was over 100 µg/mL each time. The result in the assay on Candida albicans [4] was inactive.

Consider `CCCCCCCCCCCCCC[C@@H](O)[C@@H](N)CO`, for which the MFC turned out to be 0.5 µg/mL (≈ 1.74 µM) with Candida albicans [1], 0.5 µg/mL (≈ 1.74 µM) against Nakaseomyces glabratus and 2 µg/mL in the assay with Candida albicans [2]. Also, the outcome in the assay with Candida albicans [3] was Active.

On to `CCCCCCCCCCCCCCC[C@@H](O)[C@@H](N)CO` [DIHYDROSPINGOSINE], for which the MFC with Candida albicans [1] worked out at 5 µg/mL (≈ 16.6 µM); in the assay with Nakaseomyces glabratus, 1 µg/mL (≈ 3.32 µM); in the assay on Candida albicans [2], 5 µg/mL. The result in the assay on Candida albicans [3] was Active.

On to `CCCCCCCCC[C@@H](O)[C@@H](N)CO`, for which the figures for the MFC in the assay with Candida albicans [1], against Nakaseomyces glabratus and in the assay on Candida albicans [2] were 10 µg/mL (≈ 46 µM), 10 µg/mL (≈ 46 µM) and over 25 µg/mL, respectively. In addition, the result in the assay with Candida albicans [3] was Active.

Take `CC[C@@H](O)[C@@H](N)CO`: the MFC with Candida albicans [1] and against Nakaseomyces glabratus was over 100 µg/mL each time. Also, the outcome in the assay on Candida albicans [4] was inactive.

Regarding `CCCCCCCCCCCCCC[C@@H](O)[C@@H](O)[C@@H](N)CO` [PHYTOSPHINGOSINE], the MFC with Candida albicans [1] stood at 1 µg/mL (≈ 3.15 µM); against Nakaseomyces glabratus it was 1 µg/mL (≈ 3.15 µM); with Candida albicans [2] it was 1 µg/mL. In addition, the result in the assay on Candida albicans [3] was Active.
